This data set relates to MS2 coat protein. As to the kind of experiment: apparent Kd, MS2 coat protein; higher = weaker binding; RNA-MaP array; FMN 200 µM where present. The gist of the method:
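Apparent Kd: the median of filtered binding-curve fits from single clusters. Designs were transcribed on Illumina sequencing-chip clusters by stalled E. coli RNA polymerase and titrated with SNAP-549-labelled MS2 coat protein from 0.7 or 1.5 nM, doubling to 3 µM, in 100 mM Tris-HCl pH 7.5, 80 mM KCl, 4 mM MgCl2, BSA, DTT, yeast tRNA and Tween-20. Each series ran without and then with constant ligand, and green signal was normalised to red-channel RNA signal and control-cluster median Fmax.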

Where [1] appears, read: designed as: ON switch for flavin mononucleotide, no ligand.
Where [2] appears, read: ligand present: flavin mononucleotide, designed as: ON switch for flavin mononucleotide.
Setting [3] is: designed as: OFF switch for flavin mononucleotide, no ligand.
Setting [4] is: ligand present: flavin mononucleotide, designed as: OFF switch for flavin mononucleotide.

“UCCACGUGUGCAGGAUAUCCCACGAGCGCAACAUGAGGAUCACCCAUGUACCUGAGUCUCGGAACGGAGAAGGGUACAUGUUAA”: the “apparent Kd” value worked out at 340 nM under setting [1] and 45.2 nM under setting [2].

In the case of “UUAUGCUGAGAGAAGGUUCAAACUACAUAUUGCAUACAUGAGGAUCACCCAUGUUGGUGAAUAAGAAAGGAUAUUUUACUGUAU”, the “apparent Kd” value by setting is: under setting [3], 86.6 nM; under setting [4], 63.1 nM.

As to “ACUUCACAUGAGGAUCACCCAUGUGAGGAUAUCGUCGAGGAUGUAAUGCCAUCCGUGGCGAGAAGGCGCAUGGU”, the “apparent Kd” value reads like this: under setting [3], 29.9 nM; under setting [4], 77.7 nM.

Take “UUGCAGUGCGGGUAGGAUAUGUAGGGUGGUACAUGAGGAUCACCCAUGUAUCCACCCUUCGACCGGCAGAAGGGCCUGUCACCGC”: the “apparent Kd” value reads like this: under setting [1], 15.2 nM; under setting [2], 14.8 nM.

Consider “UGGUAACAUGAGGAUCACCCAUGUCAGGAUAUCAGUAAGAAUAGAUUAGAGUAGAAGAUGAGAAGGGACUAUAU”, for which the “apparent Kd” value amounted to 31.9 nM under setting [3] and 29.5 nM under setting [4].

Take “UGUCGGAGCAGAGGAUAUUACAUGAGGAUCACCCAUGUAUGAACCAAUAGCUGGAAACAGCACUGUAAGAAGGCUGCUCCGACA”: the “apparent Kd” value under setting [3] was determined as 8.67 nM and the “apparent Kd” value under setting [4] was 96.2 nM.

Consider “AUUACAUGAGGAUCACCCAUGUACGGCACGUUUCAAAACAGUGAGGAUAUACGAUAUGUAGGAACGUAGAAGGCACUGGGUGCA”, for which the “apparent Kd” value by setting is: under setting [1], 82.7 nM; under setting [2], 35.9 nM.

Regarding “UGGUACUAGAGAGGAUAUGGGAAGAUACAUGAGGAUCACCCAUGUUUAAGAAUGCCGAGAGGCAACUAGAAGGCCCUAGUACCU”, the “apparent Kd” value runs as follows: under setting [1], 490 nM; under setting [2], 31.5 nM.

On to “GCCUCAUAGUAGAAGGGACUUAGACAGUAAAGCAAAUAGAGGAAUUAACAUGAGGAUCACCCAUGUCAGGAUAUACUAAGAGGC”, for which the “apparent Kd” value by setting is: under setting [3], 11.3 nM; under setting [4], 12.1 nM.

Consider “AUCGGAAUGUAGAAGGGUGACAUGAGGAUCACCCAUGUACAAAUGCGUUUUUCGGUAAUUGAUCCACAGGAUAUACUGUCCGAG”, for which the “apparent Kd” value is, setting by setting: under setting [1], 1080 nM; under setting [2], 794 nM.

For the sequence “UCGGAAUUCAAGAAGGACAUGAGGAUCACCCAUGUAGGAUAUUGACCCGAAUUGUGGGUUUUGCUGAUGCACUUCCCGAGGACA”, the “apparent Kd” value runs as follows: under setting [1], 147 nM; under setting [2], 11.6 nM.

Turning to “CUACCUUAUGAGAAGGCGGUCAUGAAACAUGAUCGAGGAUAUCAUGUAAACAUGAGGAUCACCCAUGUAUGGGUAUUAUGGUAA”, the “apparent Kd” value came to 226 nM under setting [1] and 28.8 nM under setting [2].

As for “GACUGAUUGUAGAAGGUACUUAAUACUCAUGUAACAUGAGGAUCACCCAUGUAUCACCCAUAUUGUAAGGAUAUACAUAUCUCA”, the “apparent Kd” value was 337 nM under setting [1] and 167 nM under setting [2].

For “GUAUUUAUAUAAGGAUAUAAGUCUAGGACAUGAGGAUCACCCAUGUGUGUCUUAGAAGGUAUAUGGGUAAUACUGUUACAGUAA”, the “apparent Kd” value under setting [1] was 226 nM and the “apparent Kd” value under setting [2] was 112 nM.

In the case of “GCAUGCGUUCGAGGAUAUCGGUGAGCAACGGAACGAGAAGGCGAUCGAAUGUCACAUAUUAUGUACAUGAGGAUCACCCAUGUA”, the “apparent Kd” value under setting [1] came out at 104 nM and the “apparent Kd” value under setting [2] was determined as 43.4 nM.

As for “AAGAGUGCAGGAUAUACUUGUUAGGACGGUUGGAUGGUUUGACAUGAGGAUCACCCAUGUAGAAGGGCAGAGAG”, the “apparent Kd” value reads like this: under setting [3], 67.7 nM; under setting [4], 67.8 nM.

On to “AAACACGGACAUGAGGAUCACCCAUGUGGCGAUAGCCUUGGGAGAAGGUAUAAAUAAAAUAAUAAUUAGGAUAUUCAUACCGUG”, for which the “apparent Kd” value under setting [1] was 275 nM and the “apparent Kd” value under setting [2] came to 108 nM.

Consider “CUUUUGUGAGGAUAUCAGUAGUAAUACAAUAGUAUUACUAUUGAGAAGGCACAUGAGGAUCACCCAUGUUCCUC”, for which the “apparent Kd” value runs as follows: under setting [3], 39.4 nM; under setting [4], 156 nM.

“AUCUACCUAGGAUAUACAUGAGGAUCACCCAUGUACAGUUUCAUCUAGGGAUACUCACGUAGAAGGAGGUAGAU”: the “apparent Kd” value under setting [3] is 36.6 nM and the “apparent Kd” value under setting [4] turned out to be 21.5 nM.

As to “GCCUCACAUGAGGAUCACCCAUGUCAGGAUAUCUAAGGCGAGGUGCAGGCACUUCGUGAGAGAAGGGACGUCAA”, the “apparent Kd” value by setting is: under setting [3], 21.4 nM; under setting [4], 49.8 nM.

For “UUAAAUCAUGUAGGAUAUGCAUGGCGAAGCUACGCAGAAGGACAUGAGGAUCACCCAUGUUAUAGCUACUGAGUUCAGUGGCAA”, the “apparent Kd” value runs as follows: under setting [3], 107 nM; under setting [4], 231 nM.

Regarding “GCGUUCUUGUAGAAGGUACAUACAAUCUCUUUUUAACACAUGACACAUGAGGAUCACCCAUGUUGUAAGGAUAUACAUGAACGC”, the “apparent Kd” value by setting is: under setting [1], 8.7 nM; under setting [2], 8.86 nM.

Turning to “UAAUUUUUGACAGGAUAUCCAUGUACAUGAGGAUCACCCAUGUAAAAGGGUAGCCUCAUCGGGCAGGAGAAGGGUCGAUAGGCG”, the “apparent Kd” value runs as follows: under setting [3], 249 nM; under setting [4], 134 nM.

Turning to “GAUGAGGUAGGAUAUACGAGAAUAUAGGGUAGAUAUAUAACACAUGAGGAUCACCCAUGUAGAAGGACCAGUAG”, the “apparent Kd” value is 38.4 nM under setting [3] and 89.9 nM under setting [4].

As to “UCAAGUAUGUAGGAUAUCGAUGUCUACGGACAUCGAGAAGGACGUACAUGAGGAUCACCCAUGUAACUUGCAUG”, the “apparent Kd” value stood at 464 nM under setting [3] and 188 nM under setting [4].

On to “AAUUGAAACGUAGGAUAUCGCUAUAAAUUAAUUCGAGAAGGACGUACAUGAGGAUCACCCAUGUUAAAUGGUGUAGUUUAGUUG”, for which the “apparent Kd” value runs as follows: under setting [3], 108 nM; under setting [4], 270 nM.

“AUUUCCAGAGGAUAUGCGAGGGUGUACCUCUAACAGCGCAAACAUGAGGAUCACCCAUGUAGAAGGCUGAUCAU”: the “apparent Kd” value is, setting by setting: under setting [3], 56.5 nM; under setting [4], 54.8 nM.

“GACCUCCCUGUAAGGAUAUCCGUGCAUCAAAGCAAGGAGAAGGUACAUGAGGAUCACCCAUGUCACCCGCGUUA”: the “apparent Kd” value is 14.7 nM under setting [3] and 21 nM under setting [4].

Turning to “CUAAUGUGAGGAUAUGGUGUUGAUCGCAGGAAGGAGAUGCUCCAGAAGGCACAUGAGGAUCACCCAUGUAGUGA”, the “apparent Kd” value was determined as 70.5 nM under setting [3] and 36.7 nM under setting [4].

Turning to “AAUGCGGCAGGAUAUACAUGAGGAUCACCCAUGUAGAUCAGAUAUAUGGUCGAACCAUGUAGAAGGGCCGCAAA”, the “apparent Kd” value reads like this: under setting [3], 34.3 nM; under setting [4], 129 nM.

Consider “CGGGAAGUCGUAGGAUAUGGUGAUGUACAUGAGGAUCACCCAUGUCCGUCUUCUCUCACAAGAUGCCAGAAGGACGACUUCCGG”, for which the “apparent Kd” value runs as follows: under setting [1], 766 nM; under setting [2], 103 nM.

Turning to “GUGCCUUGGGAGAAGGCCCAAUGCAAAGCAUAGGGAGGAUAUCCAUAUAAUAAAUAAACAUGAGGAUCACCCAUGUGGCACAAA”, the “apparent Kd” value runs as follows: under setting [1], 19.4 nM; under setting [2], 12 nM.

For the sequence “AAAUUUAACGAAGGAUAUGGAUACAUGAGGAUCACCCAUGUAUAUUUUGUGAUCUUGUAAAAGUACCAGAAGGUCGUAUACAUA”, the “apparent Kd” value by setting is: under setting [3], 85.7 nM; under setting [4], 208 nM.

Take “GGAAAUCAUGUAGGAUAUGCAUGGCGAAGCUACGCAGAAGGACAUGAGGAUCACCCAUGUUCUAGCGUCUGAGUUCAGAUGCAA”: the “apparent Kd” value under setting [3] amounted to 20.4 nM and the “apparent Kd” value under setting [4] amounted to 56.3 nM.

Consider “GGAAAUCAUGUAGGAUAUGCAUGGCGACGCUACGCAGAAGGACAUGAGGAUCACCCAUGUUAUAGCGUCCGAGAAAGGAUGCAA”, for which the “apparent Kd” value is, setting by setting: under setting [3], 34.5 nM; under setting [4], 53.4 nM.

With “CGGUACUAGGGAGGAUAUGGGAAGAUACAUGAGGAUCACCCAUGUUUAAGAAUGCCGAGAGGCAACUAGAAGGCCCUAGUACCU”, the “apparent Kd” value reads like this: under setting [1], 353 nM; under setting [2], 20.7 nM.

Consider “CAGUACUGAGGAUAUACAUGAGGAUCACCCAUGUGUUCCUGCUAGGAUAUUAGCAAAAGUAGAAGGCAGAAGGGAAUGUGCCUA”, for which the “apparent Kd” value runs as follows: under setting [3], 6.93 nM; under setting [4], 6.73 nM.

Consider “AUACAAUUUCGAGGAUAUCGGUGAUAAAUAAUACGAGAAGGCGAUGAAAGAUAUAAUCCUAUUUACAUGAGGAUCACCCAUGUU”, for which the “apparent Kd” value under setting [1] was 34.8 nM and the “apparent Kd” value under setting [2] came out at 31.1 nM.

For the sequence “GUGUACGGAGGAUAUAUGUGGUGAGCAUACGCUCAAGCUUCACAUGAGGAUCACCCAUGUAGAAGGCUGUGCAC”, the “apparent Kd” value under setting [3] amounted to 210 nM and the “apparent Kd” value under setting [4] was determined as 150 nM.

For the sequence “GUCUCGAUGUAGAAGGCCGCGUCCGGCUCACGCGGAGGAUAUACAUGAGGAUCACCCAUGUGUCUGUGGCUAAUAUGGUACGGA”, the “apparent Kd” value stood at 41.8 nM under setting [3] and 234 nM under setting [4].

“GUAGAGUAAGGAUAUGUAGAAUAGGAUAGAAUGGUUAGAAUGCAGAAGGUACAUGAGGAUCACCCAUGUAAUGU”: the “apparent Kd” value under setting [3] turned out to be 22.1 nM and the “apparent Kd” value under setting [4] was 21.1 nM.

Regarding “GCCCUUCGUGGAAGGGCAAAAGGACAGGAUAUCGCUUAAACAUGAGGAUCACCCAUGUCCGUUAACGAGAAGGGUCGAAUAAAU”, the “apparent Kd” value turned out to be 64.2 nM under setting [1] and 12 nM under setting [2].

On to “GGACGUCACAUUUACAUGAGGAUCACCCAUGUCUCUUGACAUGAGGAUAUGGAUCCUAAUUGGAUCCAGAAGGCAUGGACGUCC”, for which the “apparent Kd” value runs as follows: under setting [1], 1130 nM; under setting [2], 153 nM.

“CUCUUUUAAGGAUAUACAUGAGGAUCACCCAUGUGCAUAGGUAUGUCCGGGUCCUGGAGUAGAAGGUGGGACGG”: the “apparent Kd” value stood at 70.3 nM under setting [3] and 58.4 nM under setting [4].

Regarding “ACGCCCUGAGGAUAUCUUAUCCCGUACAUGAGGAUCACCCAUGUUCUCCUCCGGGCUCCGAGAGAAGGCAGGCCCA”, the “apparent Kd” value was 26.7 nM under setting [3] and 37 nM under setting [4].

For “GUAGCAACAUGAGGAUCACCCAUGUAGGAUAUCGCUAUUGUAAUCAUGAAACAUGAUUACAAUAGCGAGAAGGACAUAUGCUAA”, the “apparent Kd” value under setting [3] amounted to 8.33 nM and the “apparent Kd” value under setting [4] came to 10.7 nM.

Take “AGUCAGAGCAGAGGAUAUAUACAUGAGGAUCACCCAUGUGACUGCCUAUGCUCGAAAGAGUAUGUAUAGAAGGCUGCUCUGACA”: the “apparent Kd” value under setting [3] came to 611 nM and the “apparent Kd” value under setting [4] was found to be 276 nM.

For “UUUUUGUCAGGAUAUGACUAGAUGCACGUUAGUGUAUUUACUUAGAAGGGACAUGAGGAUCACCCAUGUAUUCC”, the “apparent Kd” value under setting [3] turned out to be 30.7 nM and the “apparent Kd” value under setting [4] stood at 26.7 nM.

For the origin of these results see the EternaBench riboswitch data.
